In ChEMBL document CHEMBL1138476 (J Med Chem, 2009):
Values after ≈ are worked out from the molar mass of the structure shown. Active and inactive are the calls of the source. The rule behind the calls is not given here.

Key:
[1] = tested on: Canis familiaris; experiment: Effect on respiratory function in spontaneously breathing mongrel dog assessed as change in tidal volume at 5 mg/kg after intravenous infusion for 60 mins (RVb= 13.0+/-10.3 %); assay type: functional, Canis lupus familiaris
[2] = tested on: Rattus norvegicus; experiment: Toxicity in rat assessed as total distance traveled at 100 mg/kg, po after 1 hr by spontaneous locomotor test; assay type: organism-based; parameters: dose 100 mg/kg, route oral; conditions: in vivo
How it was run: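 Rat spontaneous locomotor activity test with oral dosing in 0.25% Methocel 1 h before testing, at doses up to 100 mg/kg. Values are mean ± SEM, with N rats per group, compared with the vehicle (zero-dose) group.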

[3] = tested on: Rattus norvegicus; experiment: Effect on acute renal function in rat assessed as change in urine volume per 100 gm body weight at 30 mg/kg, po (RVb= 1.7+/-0.2 ml/100g); assay type: functional
[4] = tested on: Rattus norvegicus; experiment: Effect on acute renal function in rat assessed as change in urine phosphate level per 100 gm body weight at 30 mg/kg, po (RVb= 8.7+/-2.3 mg/dl); assay type: functional
[5] = Lipophilicity log P of the compound; assay type: physicochemical; conditions: octanol/water
[6] = tested on: Canis familiaris; experiment: Effect on respiratory function in spontaneously breathing mongrel dog assessed as change in mean arterial pressure at 5 mg/kg after intravenous infusion for 30 mins (RVb= 4.0+/-3.0 %); assay type: functional, Canis lupus familiaris, Artery
[7] = tested on: Canis familiaris; experiment: Effect on respiratory function in spontaneously breathing mongrel dog assessed as change in pulmonary compliance at 5 mg/kg after intravenous infusion for 15 mins (RVb= 0.8+/-2.0 %); assay type: functional, Canis lupus familiaris
[8] = tested on: Rattus norvegicus; experiment: Anxiolytic activity in rat assessed as increase in time spent on open arm at 18 mg/kg, po by elevated plus-maze test; assay type: functional, organism-based; parameters: dose 18 mg/kg
How it was run: (§1)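 Rat elevated plus maze: percent of test time spent in the open arms. Oral dosing in 0.25% Methocel 60 min before testing; n = 12 per dose, mean ± SEM. Analysed by ANOVA followed by Fisher's LSD comparisons against vehicle.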

[9] = tested on: Rattus norvegicus; experiment: Effect on acute renal function in rat assessed as change in urine pH per 100 gm body weight at 30 mg/kg, po (RVb= 7.74+/-0.07 mg/dl); assay type: functional
[10] = tested on: Rattus norvegicus; experiment: Effect on acute renal function in rat assessed as change in urine potassium level per 100 gm body weight at 30 mg/kg, po (RVb= 60.3+/-11.1 mg/dl); assay type: functional
[11] = tested on: Canis familiaris; experiment: Effect on respiratory function in spontaneously breathing mongrel dog assessed as change in minute volume at 5 mg/kg after intravenous infusion for 15 mins (RVb= -4.7+/-3.4 %); assay type: functional, Canis lupus familiaris
[12] = tested on: Canis familiaris; experiment: Effect on respiratory function in spontaneously breathing mongrel dog assessed as change in minute volume at 5 mg/kg after intravenous infusion for 6 mins (RVb= -3.6+/-7.5 %); assay type: functional, Canis lupus familiaris
[13] = tested on: Canis familiaris; experiment: Effect on respiratory function in spontaneously breathing mongrel dog assessed as change in mean arterial pressure at 5 mg/kg after intravenous infusion for 60 mins (RVb= 5.1+/-3.5 %); assay type: functional, Canis lupus familiaris, Artery
[14] = tested on: Rattus norvegicus; experiment: Ex vivo receptor occupancy of CRF receptor in rat brain at 0.3 mg/kg, po by [125I]sauvagine binding and autoradiography relative to control; assay type: functional
How it was run: (§2)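 Rats were given 0.3, 1, 3, 10 or 30 mg/kg po in 0.25% Methocel 60 min before sacrifice. Brains were removed, sectioned and frozen at −80 °C. Ex vivo CRF receptor binding gave occupancy relative to vehicle-treated rats, reported as mean ± SEM.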

[15] = Plasma concentration in rat at 30 mg/kg, po after 1 hr; assay type: ADME, organism-based; parameters: dose 30 mg/kg, route oral
How it was run: (§3)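 Rats (n = 9, renal function study) given 30 mg/kg po; plasma levels measured in a separate cohort dosed the same way, sampled at 1 and 5 h after dosing.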

[16] = tested on: Canis familiaris; experiment: Effect on respiratory function in spontaneously breathing mongrel dog assessed as change in airway resistance at 5 mg/kg after intravenous infusion for 60 mins (RVb= 17.3+/-15.1 %); assay type: functional, Canis lupus familiaris
[17] = Elimination half life in chimpanzee at 1 mg/kg, po; assay type: ADME, organism-based, Pan troglodytes; parameters: dose 1 mg/kg, route oral; conditions: in vivo, read-out: beta t1/2 (converted)
How it was run: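 Two alert chimpanzees were given 1 mg/kg po as a 1 mg/mL suspension in 50:50 (v/v) 0.5% methylcellulose and Tang orange juice containing 1% Tween-80. EDTA blood was taken predose and at 2–96 h. Bioavailability was calculated against a 0.5 mg/kg iv dose given to one animal.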

[18] = tested on: Rattus norvegicus; experiment: Toxicity in rat assessed as time spent on rotarod at 30 mg/kg, po after 1 hr by rotarod test; assay type: organism-based; parameters: dose 30 mg/kg, route oral; conditions: in vivo
How it was run: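 Rats, n = 8 per dose, dosed po in 0.25% Methocel 1 h before testing, at 0, 1.0, 3.0, 10, 30 and 100 mg/kg. Read-out is time on rotorod (s), mean ± SEM, compared with the vehicle (zero-dose) group.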

[19] = tested on: Canis familiaris; experiment: Effect on respiratory function in spontaneously breathing mongrel dog assessed as change in tidal volume at 5 mg/kg after intravenous infusion for 6 mins (RVb= 5.8+/-3.8 %); assay type: functional, Canis lupus familiaris
[20] = Elimination half life in rat at 1 mg/kg, iv and 5 mg/kg, po; assay type: ADME, organism-based; conditions: in vivo, read-out: beta t1/2 (converted)
How it was run: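 Rats (n = 3) were dosed at 1 mg/kg iv in 10% DMAC, 70% propylene glycol and deionized water, and at 5 mg/kg po in 0.5% methylcellulose.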

[21] = tested on: Rattus norvegicus; experiment: Ex vivo receptor occupancy of CRF receptor in rat brain at 10 mg/kg, po by [125I]sauvagine binding and autoradiography relative to control; assay type: functional; how it was run: as §2
[22] = tested on: Canis familiaris; experiment: Effect on respiratory function in spontaneously breathing mongrel dog assessed as change in respiration rate at 5 mg/kg after intravenous infusion for 15 mins (RVb= -6.4+/-4.0 %); assay type: functional, Canis lupus familiaris
[23] = tested on: Rattus norvegicus; experiment: Anxiolytic activity in rat assessed as increase in time spent on open arm at 30 mg/kg, po by elevated plus-maze test; assay type: functional, organism-based; parameters: dose 30 mg/kg; how it was run: as §1
[24] = tested on: Canis familiaris; experiment: Effect on respiratory function in spontaneously breathing mongrel dog assessed as change in intrapleural pressure at 5 mg/kg after intravenous infusion for 15 mins (RVb= 12.6+/-17.1 %); assay type: functional, Canis lupus familiaris
[25] = tested on: Rattus norvegicus; experiment: Effect on acute renal function in rat assessed as change in urine creatinine level per 100 gm body weight at 30 mg/kg, po (RVb= 16.2+/-3.3 mg/dl); assay type: functional
[26] = tested on: Rattus norvegicus; experiment: Ex vivo receptor occupancy of CRF receptor in rat brain at 3 mg/kg, po by [125I]sauvagine binding and autoradiography relative to control; assay type: functional; how it was run: as §2
[27] = Solubility in ethanol; assay type: physicochemical
[28] = Plasma concentration in rat at 30 mg/kg, po after 5 hrs; assay type: ADME, organism-based; parameters: dose 30 mg/kg, route oral; how it was run: as §3
[29] = tested on: Rattus norvegicus; experiment: Toxicity in rat assessed as time spent on rotarod at 1 mg/kg, po after 1 hr by rotarod test; assay type: organism-based; parameters: dose 1 mg/kg, route oral; conditions: in vivo
How it was run: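 Rats (N = 8 per dose) dosed po in 0.25% Methocel 1 h before rotorod testing. Time on rotorod in s, given as mean ± SEM against a vehicle (zero dose) group.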

[30] = tested on: Rattus norvegicus; experiment: Effect on acute renal function in rat assessed as change in urine urea level per 100 gm body weight at 30 mg/kg, po (RVb= 321+/-62 mg/dl); assay type: functional
[31] = tested on: Canis familiaris; experiment: Cardiovascular activity in mechanically ventilated mongrel dog at assessed as increase in contractility at 3 mg/kg to 5 mg/kg, iv by dose escalation study

logP [5]: 4.32 | concentration at 1 h [15]: 3.99 µM | half-life [17]: 26 h | half-life [20]: 13.5 h | solubility [27]: 300 mg/mL (≈ 881 mM) | concentration at 5 h [28]: 4.95 µM
SMILES: CC[C@@H](C)Nc1nc(C)nc2c(-c3ccc(OC)nc3C)c(C)nn12 [PEXACERFONT]
Activity [1]: 11.5% | Activity [2]: 4041 cm | Activity [3]: 3 mL/100 g | Activity [4]: 4.6 mg/dL | Activity [6]: 6.2% | Activity [7]: -2.2% | Activity [8]: Active | Activity [9]: 7.74 | Activity [10]: 32.1 mg/dL | Activity [11]: 0.6% | Activity [12]: 28.1% | Activity [13]: 4% | Activity [14]: 37% | Activity [16]: -23.6% | Time [18]: 157 s | Activity [19]: -3.5% | Activity [21]: 69% | Activity [22]: -3.1% | Activity [23]: Active | Activity [24]: 6.5% | Activity [25]: 8 mg/dL | Activity [26]: 59% | Time [29]: 133 s | Activity [30]: 166 mg/dL | Activity [31]: 200 mmHg/s
